Results taken from ChEMBL document CHEMBL1800063, “Isolation and structural elucidation of proline-containing cyclopentapeptides from an endolichenic Xylaria sp” (2011).
Calls of active or inactive are those of the source. No cut-off for these calls is given here.

Assays:
Candida albicans [1] = experiment: Antifungal activity against Candida albicans SC5314 at 100 ug/mL after 16 hrs by CLSI M-27A broth microdilution method in presence of 0.004 ug/mL ketoconazole relative to compound alone; assay type: functional, organism-based
Candida albicans [2] = experiment: Antifungal activity against Candida albicans SC5314 at 100 ug/mL after 16 hrs by broth microdilution method; assay type: functional, organism-based
Method in brief: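 Candida albicans SC5314 broth microdilution adapted from CLSI M-27A. Overnight culture suspended in RPMI 1640 at 1 × 10^4 cfu/mL. 2 μL of sample plus 80 μL of suspension per well, incubated at 35 °C for 16 h. Ketoconazole was the positive control. Growth was read as optical density against blank-control wells to give the MIC.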

Candida albicans [3] = experiment: Antifungal activity against Candida albicans SC5314 at 6.25 ug/mL after 16 hrs by broth microdilution method in presence of 0.004 ug/mL ketoconazole relative to compound alone; assay type: functional
Candida albicans [4] = experiment: Antifungal activity against Candida albicans SC5314 at 1 ug/mL after 16 hrs by broth microdilution method in presence of 0.004 ug/mL ketoconazole relative to compound alone; assay type: functional

Row | SMILES | Activity (Candida albicans [1]) | Activity (Candida albicans [2]) | fractional inhibitory concentration index (FICI) (Candida albicans [3]) | fractional inhibitory concentration index (FICI) (Candida albicans [4])
1 | CC(C)[C@@H](C)/C=C/[C@@H](C)[C@H]1CC[C@@H]2[C@]1(C)CCC1[C@]23C=CC2(CC(O)CC[C@]12C)OO3 (some centres not stated) | inactive | inactive | – | –
2 | CO[C@@H]1C=C2C3CC[C@H](C(C)/C=C/C(C)C(C)C)[C@@]3(C)CC[C@@H]2[C@@]2(C)CC[C@H](O)C[C@]12O (some centres not stated) | inactive | inactive | – | –
3 | C[C@]1(CCO)CC[C@H]2C(=CC[C@@H]3[C@]2(C)CCC[C@@]3(C)C(=O)O)C1 | inactive | inactive | – | –
4 | CC[C@@H](C)[C@H]1NC(=O)[C@H](C(C)C)NC(=O)[C@H](Cc2ccccc2)N(C)C(=O)[C@@H]2CCCN2C(=O)[C@H](CC(C)C)NC1=O | – | inactive | <0.3125 | –
5 | CC(C)[C@@H](C)/C=C/[C@@H](C)[C@H]1CC[C@H]2C3=CC=C4C[C@@H](O)CC[C@]4(C)[C@H]3CC[C@]12C | inactive | inactive | – | –
6 | CC(C)[C@@H]1OC(=O)[C@@H](Cc2ccccc2)N(C)C(=O)[C@H](C(C)C)OC(=O)[C@@H](Cc2ccccc2)N(C)C(=O)[C@H](C(C)C)OC(=O)[C@@H](Cc2ccccc2)N(C)C1=O [BEAUVERICIN] | – | – | – | <0.375
7 | CC(C)[C@@H](C)/C=C/[C@@H](C)[C@H]1CC[C@H]2C3=C[C@@H](O)[C@@]4(O)C[C@@H](O)CC[C@]4(C)[C@H]3CC[C@]12C | inactive | inactive | – | –
8 | CC(C)C(C)/C=C/[C@@H](C)[C@H]1CCC2=C3C=CC4=CC(=O)CC[C@]4(C)[C@H]3CC[C@@]21C (some centres not stated) | inactive | inactive | – | –
9 | CC(C)[C@@H](C)/C=C/[C@@H](C)[C@H]1CC[C@H]2C3=CC(=O)C4=CC(=O)CC[C@]4(C)[C@H]3CC[C@]12C | inactive | inactive | – | –
